Measurements taken from ChEMBL document CHEMBL1148356, “Synthesis and biological evaluation of 3-heterocyclyl-7,8,9,10-tetrahydro-(7,10-ethano)-1,2,4-triazolo[3,4-a]phthalazines and analogues as subtype-selective inverse agonists for the GABA(A)alpha5 benzodiazepine binding site” (J Med Chem, 2004).
The source made the active and inactive calls. The calls are words filed in the database; no cut-off is given here.

What was measured:
[1] = target: T1, GABA-A receptor; alpha-3/beta-3/gamma-2 (Homo sapiens, UniProt P18507+P28472+P34903); assay: Binding affinity towards human gamma-aminobutyric-acid A receptor alpha-3-beta-3-gamma-2 using [3H]Ro-151788 expressed in L(tk-) cells; type: cell-based
T1 sequence (P18507 whole entry): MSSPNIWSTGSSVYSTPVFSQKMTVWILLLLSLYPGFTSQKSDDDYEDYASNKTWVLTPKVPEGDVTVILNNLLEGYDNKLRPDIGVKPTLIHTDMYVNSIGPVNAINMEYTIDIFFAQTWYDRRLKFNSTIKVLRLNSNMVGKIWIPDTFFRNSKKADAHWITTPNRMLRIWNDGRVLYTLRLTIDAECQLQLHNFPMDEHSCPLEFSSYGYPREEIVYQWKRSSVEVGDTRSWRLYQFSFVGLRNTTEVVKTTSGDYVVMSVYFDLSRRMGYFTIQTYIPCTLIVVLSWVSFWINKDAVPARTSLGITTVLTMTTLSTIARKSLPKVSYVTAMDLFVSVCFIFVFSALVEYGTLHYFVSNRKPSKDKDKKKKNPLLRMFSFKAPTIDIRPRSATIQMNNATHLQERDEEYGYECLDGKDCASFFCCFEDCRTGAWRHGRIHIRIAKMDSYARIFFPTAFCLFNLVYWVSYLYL
T1 sequence (P28472 whole entry): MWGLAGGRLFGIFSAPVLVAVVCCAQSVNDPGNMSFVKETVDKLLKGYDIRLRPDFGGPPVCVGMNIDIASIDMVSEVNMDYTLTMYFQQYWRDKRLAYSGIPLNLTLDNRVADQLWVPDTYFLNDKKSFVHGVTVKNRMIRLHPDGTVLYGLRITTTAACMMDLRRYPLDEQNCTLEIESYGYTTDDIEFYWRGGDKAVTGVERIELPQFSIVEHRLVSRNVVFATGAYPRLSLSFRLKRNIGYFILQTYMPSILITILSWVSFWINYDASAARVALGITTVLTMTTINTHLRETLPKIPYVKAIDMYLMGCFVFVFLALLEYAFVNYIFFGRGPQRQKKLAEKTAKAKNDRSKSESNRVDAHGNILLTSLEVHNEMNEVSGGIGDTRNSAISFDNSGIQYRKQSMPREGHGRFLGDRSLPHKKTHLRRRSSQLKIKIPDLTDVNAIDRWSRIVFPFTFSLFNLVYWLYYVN
T1 sequence (P34903 whole entry): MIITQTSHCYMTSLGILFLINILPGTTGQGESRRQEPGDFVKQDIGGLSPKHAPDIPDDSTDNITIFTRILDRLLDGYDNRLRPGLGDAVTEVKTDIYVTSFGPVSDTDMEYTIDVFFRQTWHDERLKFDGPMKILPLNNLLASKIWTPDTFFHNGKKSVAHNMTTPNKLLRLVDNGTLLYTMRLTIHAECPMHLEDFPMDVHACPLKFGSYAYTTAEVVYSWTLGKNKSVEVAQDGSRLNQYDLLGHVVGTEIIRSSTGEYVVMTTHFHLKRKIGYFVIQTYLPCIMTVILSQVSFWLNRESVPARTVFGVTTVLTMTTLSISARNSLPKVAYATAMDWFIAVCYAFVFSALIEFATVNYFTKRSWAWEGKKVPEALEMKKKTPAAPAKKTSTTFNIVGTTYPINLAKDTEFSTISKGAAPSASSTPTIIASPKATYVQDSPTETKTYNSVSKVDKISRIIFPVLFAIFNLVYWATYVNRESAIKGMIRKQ

[2] = target: T2, GABA-A receptor; alpha-1/beta-3/gamma-2 (Homo sapiens, UniProt P14867+P18507+P28472); assay: Binding affinity towards human alpha-1-beta-3-gamma-2 GABA-A receptor using [3H]Ro-151788 expressed in L(tk-) cells; type: cell-based
T2 sequence (P14867 whole entry): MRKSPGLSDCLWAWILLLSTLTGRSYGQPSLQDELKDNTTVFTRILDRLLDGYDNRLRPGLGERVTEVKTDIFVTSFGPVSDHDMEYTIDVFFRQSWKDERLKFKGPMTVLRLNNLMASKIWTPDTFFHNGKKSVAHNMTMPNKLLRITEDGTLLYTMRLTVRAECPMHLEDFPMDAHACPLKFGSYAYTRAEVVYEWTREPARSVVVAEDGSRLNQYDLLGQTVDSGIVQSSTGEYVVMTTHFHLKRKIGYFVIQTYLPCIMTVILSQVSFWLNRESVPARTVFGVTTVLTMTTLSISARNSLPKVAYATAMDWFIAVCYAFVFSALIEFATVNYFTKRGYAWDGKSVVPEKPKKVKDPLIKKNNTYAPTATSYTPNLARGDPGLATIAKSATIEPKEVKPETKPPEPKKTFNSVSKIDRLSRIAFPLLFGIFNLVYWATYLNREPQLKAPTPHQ
T2 sequence (P18507 whole entry): T1 sequence (P18507 whole entry)
T2 sequence (P28472 whole entry): T1 sequence (P28472 whole entry)

[3] = target: T3, GABA-A receptor; alpha-1/beta-3/gamma-2 (Homo sapiens) (UniProt P14867+P18507+P28472); assay: Percent change in electrophysiological response in Xenopus oocytes expressing Alpha1-beta3-gamma2 GABA-A receptor; type: functional, cell-based; conditions: Oocyte
Outline: (§1)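 Two-electrode voltage clamp on Xenopus oocytes injected with human GABA-A subunit cDNAs, 24-72 h expression, perfused with modified Barth's medium at pH 7.5, clamped between -40 and -70 mV. The GABA EC20 was titrated against a 3 mM GABA maximum. […] Result is % change of control current, mean ± SE of ≥4 oocytes.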

[4] = target: T4, GABA-A receptor; alpha-5/beta-3/gamma-2 (Homo sapiens, UniProt P18507+P28472+P31644); assay: Binding affinity towards human alpha-5-beta-3-gamma-2 GABA-A receptor using [3H]Ro-151788 expressed in L(tk-) cells; type: cell-based
T4 sequence (P18507 whole entry): T1 sequence (P18507 whole entry)
T4 sequence (P28472 whole entry): T1 sequence (P28472 whole entry)
T4 sequence (P31644 whole entry): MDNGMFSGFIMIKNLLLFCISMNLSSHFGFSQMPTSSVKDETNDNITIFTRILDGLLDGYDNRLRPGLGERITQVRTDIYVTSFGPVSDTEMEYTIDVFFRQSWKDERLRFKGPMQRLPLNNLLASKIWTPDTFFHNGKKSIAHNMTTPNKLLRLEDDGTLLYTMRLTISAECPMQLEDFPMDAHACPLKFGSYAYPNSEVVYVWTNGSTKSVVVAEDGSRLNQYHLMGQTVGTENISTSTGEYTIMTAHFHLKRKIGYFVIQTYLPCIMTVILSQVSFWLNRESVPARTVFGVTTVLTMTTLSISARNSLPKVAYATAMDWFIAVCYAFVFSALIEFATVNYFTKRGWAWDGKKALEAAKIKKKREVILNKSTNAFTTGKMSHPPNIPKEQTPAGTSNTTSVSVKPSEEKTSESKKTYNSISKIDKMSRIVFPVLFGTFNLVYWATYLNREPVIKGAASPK

[5] = target: T5, GABA-A receptor; alpha-5/beta-3/gamma-2 (Homo sapiens) (UniProt P18507+P28472+P31644); assay: Percent change in electrophysiological response in Xenopus oocytes expressing Alpha-5-beta-3-gamma-2 GABA-A receptor; type: functional, cell-based; conditions: Oocyte; outline: as §1
[6] = target: T6, GABA-A receptor; alpha-2/beta-3/gamma-2 (Homo sapiens) (UniProt P18507+P28472+P47869); assay: Percent change in electrophysiological response in Xenopus oocytes expressing Alpha2-beta3-gamma2 GABA-A receptor; type: functional, cell-based; conditions: Oocyte; outline: as §1
[7] = target: T7, GABA-A receptor; alpha-2/beta-3/gamma-2 (Homo sapiens, UniProt P18507+P28472+P47869); assay: Binding affinity towards human gamma-aminobutyric-acid A receptor alpha-2-beta-3-gamma-2 using [3H]Ro-151788 expressed in L(tk-) cells; type: cell-based
T7 sequence (P18507 whole entry): T1 sequence (P18507 whole entry)
T7 sequence (P28472 whole entry): T1 sequence (P28472 whole entry)
T7 sequence (P47869 whole entry): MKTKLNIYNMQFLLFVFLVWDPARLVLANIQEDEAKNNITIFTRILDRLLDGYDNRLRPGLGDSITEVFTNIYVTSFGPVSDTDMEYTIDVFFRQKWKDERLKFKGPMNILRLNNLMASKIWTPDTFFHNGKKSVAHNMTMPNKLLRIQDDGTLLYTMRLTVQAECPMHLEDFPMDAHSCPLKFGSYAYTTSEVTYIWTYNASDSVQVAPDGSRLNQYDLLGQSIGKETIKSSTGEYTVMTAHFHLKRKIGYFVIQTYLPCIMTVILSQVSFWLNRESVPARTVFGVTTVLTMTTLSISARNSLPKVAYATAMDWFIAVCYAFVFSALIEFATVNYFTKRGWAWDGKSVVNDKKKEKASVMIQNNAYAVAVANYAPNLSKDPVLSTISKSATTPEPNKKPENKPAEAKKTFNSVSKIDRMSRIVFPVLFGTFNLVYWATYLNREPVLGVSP

[8] = target: T8, GABA-A receptor; alpha-3/beta-3/gamma-2 (Homo sapiens) (UniProt P18507+P28472+P34903); assay: Percent change in electrophysiological response in Xenopus oocytes expressing Alpha3-beta3-gamma2 GABA-A receptor; type: functional, cell-based; conditions: Oocyte; outline: as §1
[9] = target: T3, GABA-A receptor; alpha-1/beta-3/gamma-2 (Homo sapiens); assay: Percent maximum change in electrophysiological response in Xenopus oocytes expressing alpha-1-beta-3-gamma-2 GABA-A receptor; type: functional, cell-based; conditions: Oocyte; outline: as §1
[10] = target: T5, GABA-A receptor; alpha-5/beta-3/gamma-2 (Homo sapiens); assay: Percent maximum change in electrophysiological response in Xenopus oocytes expressing alpha-5-beta-3-gamma-2 GABA-A receptor; type: functional, cell-based; conditions: Oocyte; outline: as §1
[11] = target: T8, GABA-A receptor; alpha-3/beta-3/gamma-2 (Homo sapiens); assay: Percent maximum change in electrophysiological response in Xenopus oocytes expressing alpha-3-beta-3-gamma-2 GABA-A receptor; type: functional, cell-based; conditions: Oocyte; outline: as §1
[12] = target: T6, GABA-A receptor; alpha-2/beta-3/gamma-2 (Homo sapiens); assay: Percent maximum change in electrophysiological response in Xenopus oocytes expressing alpha-2-beta-3-gamma-2 GABA-A receptor; type: functional, cell-based; conditions: Oocyte; outline: as §1
[13] = Oral bioavailability in rat; type: ADME, organism-based; conditions: in vivo
Outline: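 Male SD rats with jugular cannulas were fasted overnight and dosed either by tail-vein IV bolus or orally (n = 3 per route). Serial jugular blood samples were taken up to 8 h. Plasma was frozen at −20 °C, protein-precipitated with acetonitrile containing internal standard, and quantified by LC-MS/MS.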

Rattus norvegicus = assay: Tested for cognitive performance in rats in delayed matching-to-place version of water maze test at 0.3 mg/kg i.p.; Enhanced performance; type: functional, organism-based; set-up: dose 0.3 mg/kg

Structure (SMILES) | Ki [1] [nM] | Ki [2] [nM] | Efficacy [3] [%] | Ki [4] [nM] | Efficacy [5] [%] | Efficacy [6] [%] | Ki [7] [nM] | Efficacy [8] [%] | Efficacy [9] [%] | Efficacy [10] [%] | Efficacy [11] [%] | Efficacy [12] [%] | bioavailability [13] [%] | Activity (Rattus norvegicus)
Cc1noc(-c2nnc3c4c(c(OCc5ccccc5Br)nn23)C2CCC4CC2)n1 | 6.2 | 58.5 | -12 | 1 | -42 | -18 | 16.5 | 12 | – | – | – | – | – | –
Cc1cccc(COc2nn3c(-c4ccccc4)nnc3c3c2C2CCC3CC2)n1 | 23.7 | 122 | 53 | 3 | 14 | 35 | 44.5 | 44 | – | – | – | – | – | –
Cc1cccc(COc2nn3c(-c4ccccc4)nnc3c3ccccc23)n1 | 0.33 | 1.9 | 0.7 | 1.3 | 11 | -3.8 | 1 | -8.3 | – | – | – | – | – | –
CCOC(=O)c1ncn2c1[C@@H]1CCCN1C(=O)c1cc(OC)ccc1-2 | – | – | -12 | – | -12 | -17 | – | -3 | -18 | -21 | -11 | -26 | – | –
Cc1cccc(COc2nn3c(-c4cc(C)on4)nnc3c3c2C2CCC3CC2)n1 | – | – | 21 | – | -29 | 14 | – | -1 | – | – | – | – | 3 | –
CC1(C)CC(=O)c2c(SCCO)sc(-c3nccs3)c2C1 | – | – | – | – | – | – | – | – | – | – | – | – | – | Active
Cc1cccc(COc2nn3c(-c4nc(C)no4)nnc3c3c2C2CCC3CC2)n1 | 11 | 75.7 | -15 | 1.4 | -35 | -10 | – | -21 | – | – | – | – | < 1 | –
Cc1cccc(COc2nn3c(-c4cnccn4)nnc3c3c2C2CCC3CC2)n1 | 10.6 | 84 | 12 | 1.8 | -9 | 8 | 28.4 | 19 | – | – | – | – | – | –
